This passage reports inhibition and Activity results from ChEMBL document CHEMBL2331391, “Peroxisome proliferator-activated receptor-γ mediates the anti-inflammatory effect of 3-hydroxy-4-pyridinecarboxylic acid derivatives: synthesis and biological evaluation” (Eur J Med Chem, 2013).

Activity calls are given as the source filed them. The rule behind the calls is not given here.

For series [1], the system named is Macrophage. Put plainly: Antiinflammatory activity in human macrophages assessed as inhibition of LPS-induced IL-8 release at 10 uM preincubated for 30 mins before LPS-challenge measured after 24 hrs post challenge by ELISA. Format: functional, cell-based. The method, boiled down: (§1)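 Human blood PBMC-derived macrophages were used after 10 days of culture. Purity >95% (esterase, CD14, morphology). Cells were pretreated 30 min at 37 °C with compound, then given 100 ng/mL LPS (S. enteritidis) for 24 h. TNFα, IL-1β and IL-8 in conditioned medium were measured by ELISA. Working solutions were endotoxin-tested by LAL (<3 pg/mL).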
A general note: An ELISA detects its analyte on a solid surface through an enzyme-linked reagent.

Series [2] concerns Macrophage. Description: Antiinflammatory activity in human macrophages assessed as inhibition of LPS-induced IL-1beta release at 10 uM preincubated for 30 mins before LPS-challenge measured after 24 hrs post challenge by ELISA. Format: functional, cell-based. Put shortly:
as §1

In series [3] the test system is Macrophage. Description: Antiinflammatory activity in human macrophages assessed as inhibition of LPS-induced TNFalpha release at 10 uM preincubated for 30 mins before LPS-challenge measured after 24 hrs post challenge by ELISA. Format: functional, cell-based. The method, boiled down: as §1
Series [4] is described as follows: Cytotoxicity against human macrophages at 10 '4 uM after 72 hrs by MTT assay. Particulars: macrophage. Format: cell-based. A general note: Tetrazolium assays rely on reduction of a dye to a coloured formazan, in cell work by metabolically active cells.
Series [5] in a line: Cytotoxicity against human macrophages at 10 '5 uM after 72 hrs by MTT assay. The class given is cell-based. As to conditions: macrophage.
A short description of series [6]: Cytotoxicity against human macrophages up to 100 uM after 72 hrs by MTT assay. Particulars: macrophage. Format: cell-based.
Series [7] is described as follows: Antiinflammatory activity in human macrophages assessed as inhibition of LPS-induced IL8 release at 10 '-3 uM preincubated for 30 mins before LPS-challenge measured after 24 hrs post challenge by ELISA (reference value: 7.86 +/-0.17 ng/ml). Format: functional, Macrophage. The method, boiled down:
as §1

Series [8] can be described thus: Antiinflammatory activity in human macrophages assessed as inhibition of LPS-induced IL8 release at 10 '-2 uM preincubated for 30 mins before LPS-challenge measured after 24 hrs post challenge by ELISA (reference value: 7.86 +/-0.17 ng/ml). Format: functional, Macrophage. The method, boiled down:
as §1

Series [9] is described as follows: Antiinflammatory activity in human macrophages assessed as inhibition of LPS-induced IL8 release at 1 uM preincubated for 30 mins before LPS-challenge measured after 24 hrs post challenge by ELISA (reference value: 7.86 +/-0.17 ng/ml). Format: functional, Macrophage. The method, boiled down:
as §1

A short description of series [10]: Antiinflammatory activity in human macrophages assessed as inhibition of LPS-induced IL8 release at 5 uM preincubated for 30 mins before LPS-challenge measured after 24 hrs post challenge by ELISA (reference value: 7.86 +/-0.17 ng/ml). The class given is functional, Macrophage. Put shortly:
as §1

A short description of series [11]: Antiinflammatory activity in human macrophages assessed as inhibition of LPS-induced IL8 release at 10 uM preincubated for 30 mins before LPS-challenge measured after 24 hrs post challenge by ELISA (reference value: 7.86 +/-0.17 ng/ml). Format: functional, Macrophage. The method, boiled down:
as §1

A short description of series [12]: Antiinflammatory activity in human macrophages assessed as inhibition of LPS-induced IL8 release at 100 uM preincubated for 30 mins before LPS-challenge measured after 24 hrs post challenge by ELISA (reference value: 7.86 +/-0.17 ng/ml). Format: functional, Macrophage. The method, boiled down: as §1
A short description of series [13]: Antiinflammatory activity in human macrophages assessed as inhibition of LPS-induced TNFalpha release at 10 '-3 uM preincubated for 30 mins before LPS-challenge measured after 24 hrs post challenge by ELISA (reference value: 1682 +/-190 ng/ml). The class given is functional, Macrophage. The method, boiled down: as §1
Series [14] can be described thus: Antiinflammatory activity in human macrophages assessed as inhibition of LPS-induced TNFalpha release at 10 '-2 uM preincubated for 30 mins before LPS-challenge measured after 24 hrs post challenge by ELISA (reference value: 1682 +/-190 ng/ml). The class given is functional, Macrophage. Put shortly: as §1
Series [15] is described as follows: Antiinflammatory activity in human macrophages assessed as inhibition of LPS-induced TNFalpha release at 1 uM preincubated for 30 mins before LPS-challenge measured after 24 hrs post challenge by ELISA (reference value: 1682 +/-190 ng/ml). Format: functional, Macrophage. Put shortly:
as §1

A short description of series [16]: Antiinflammatory activity in human macrophages assessed as inhibition of LPS-induced TNFalpha release at 5 uM preincubated for 30 mins before LPS-challenge measured after 24 hrs post challenge by ELISA (reference value: 1682 +/-190 ng/ml). Format: functional, Macrophage. The method, boiled down: as §1
Series [17] can be described thus: Antiinflammatory activity in human macrophages assessed as inhibition of LPS-induced TNFalpha release at 10 uM preincubated for 30 mins before LPS-challenge measured after 24 hrs post challenge by ELISA (reference value: 1682 +/-190 ng/ml). Format: functional, Macrophage. The method, boiled down:
as §1

Series [18] is described as follows: Antiinflammatory activity in human macrophages assessed as inhibition of LPS-induced TNFalpha release at 100 uM preincubated for 30 mins before LPS-challenge measured after 24 hrs post challenge by ELISA (reference value: 1682 +/-190 ng/ml). Format: functional, Macrophage. The method, boiled down:
as §1

For series [19], the target named is T1, Peroxisome proliferator-activated receptor gamma (Mus musculus) (UniProt P37238).
T1 sequence (whole entry): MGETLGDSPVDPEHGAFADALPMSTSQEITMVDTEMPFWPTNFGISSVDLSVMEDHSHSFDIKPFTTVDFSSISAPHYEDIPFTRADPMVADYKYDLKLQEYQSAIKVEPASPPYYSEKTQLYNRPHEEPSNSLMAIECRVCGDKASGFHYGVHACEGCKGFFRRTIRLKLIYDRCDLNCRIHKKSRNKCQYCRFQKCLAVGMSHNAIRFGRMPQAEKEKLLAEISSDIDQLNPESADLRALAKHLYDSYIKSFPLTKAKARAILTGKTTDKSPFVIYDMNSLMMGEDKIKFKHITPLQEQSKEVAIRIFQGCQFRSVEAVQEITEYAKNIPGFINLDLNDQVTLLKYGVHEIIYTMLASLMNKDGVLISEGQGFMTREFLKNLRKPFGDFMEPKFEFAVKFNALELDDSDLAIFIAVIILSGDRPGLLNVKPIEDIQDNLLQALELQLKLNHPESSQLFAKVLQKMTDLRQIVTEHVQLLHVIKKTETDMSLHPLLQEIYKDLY
Description: Induction of PPAR-gamma promoter activity in LPS-stimulated mouse CMT93 cells at 10 uM preincubated for 30 mins before LPS-challenge measured after 6 hrs post challenge by luciferase reporter gene assay. Format: cell-based. Put shortly: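 CMT-93 cells (1×10⁵/well) were transfected with an NF-κB or PPRE luciferase reporter plus CMV-β-Gal. At 24 h they were treated with compound for 30 min, then with 100 ng/mL LPS for 6 h. Cells were lysed in Tris/EDTA/DTT/Triton buffer and supernatant luciferase was read by luminometer. Results are fold over untreated cells.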
On the technique in general: A reporter such as luciferase makes a cellular process visible.

The test system of series [20] is Macrophage. Description: Increase in PPAR-gamma mRNA transcript level in human macrophages at 10 uM by quantitative PCR analysis. The class given is functional, cell-based.
For series [21], the system named is Mus musculus. Put plainly: Antiinflammatory activity in DSS-induced C57Bl/6 mouse colitis model assessed as inhibition IL-1beta level in colonic homogenate at 400 mg/kg/day administered intragastrically for 7 days. Format: functional, organism-based. Put shortly: (§2)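 Male C57Bl/6J mice, 8–10 per group, dosed intragastrically daily for 7 days at 400 mg/kg/day (vehicle 100 µL). From day 2, drinking water carried 3.5% w/vol DSS. Killed 5 days after colitis induction. Full-thickness proximal colon homogenised for MPO activity and IL-1β protein.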

For series [22], the system named is Mus musculus. Put plainly: Antiinflammatory activity in DSS-induced C57Bl/6 mouse colitis model assessed as inhibition MPO activity in colonic homogenate at 400 mg/kg/day administered intragastrically for 7 days. The class given is functional. The method, boiled down:
as §2

The subject of series [23] is Macrophage. Description: Increase in PPAR-gamma mRNA transcript level in human macrophages at 30 mM by quantitative PCR analysis. Format: functional, cell-based.

Turning to `O=C(O)c1ccnc(CO)c1O`, the inhibition result in the series on Macrophage [1], in the series with Macrophage [2] and in the series on Macrophage [3] was “inactive” in each case. For the same compound, the Activity result in [4] was “Toxic”; in [5], “Toxic”; in [6] it was “Non-toxic”.
Regarding `O=C(O)c1ccccc1O`, the inhibition result in the series with Macrophage [1], with Macrophage [2] and in the series on Macrophage [3] was “Active” each time.
As to `Cc1c(O)c(C(=O)O)cc[n+]1C.[Cl-]`, the Activity in [7] came to 7.45 ng/mL; in series [8] it was 7.23 ng/mL; in series [9] it was 7.04 ng/mL; in series [10] it was 7.34 ng/mL; in [11], 6.4 ng/mL; in [12] it was 4.03 ng/mL. The Activity amounted to 1626 ng/mL in [13]; 1418 ng/mL in series [14]; 1368 ng/mL in series [15]; 1394 ng/mL in series [16]; 1404 ng/mL in series [17]; 901 ng/mL in series [18]. For the same compound, the inhibition result in the series on Macrophage [1], in the series on Macrophage [2] and in the series with Macrophage [3] was “Active” throughout.
In the case of `CN(CCOc1ccc(CC2SC(=O)NC2=O)cc1)c1ccccn1` (centres undefined), the outcome (in series [19]; with Macrophage [20]) was Active.
Consider `O=C(O)c1ccncc1O`, for which the inhibition result in the series with Macrophage [1], in the series on Macrophage [2] and in the series on Macrophage [3] was “inactive” in each case. Besides, the results for the Activity entry in series [4], in series [5] and in series [6] were “Toxic”, “Toxic” and “Non-toxic”, respectively.
As for `Cc1cc(C(=O)O)c(O)c(CO)n1`, the inhibition entry in the series on Macrophage [1] and with Macrophage [2] was “Active” throughout.
Turning to `CC(=O)Oc1ccccc1C(=O)O`, the inhibition result with Macrophage [1], in the series on Macrophage [2] and with Macrophage [3] was “Active” throughout.
Regarding `Cc1nccc(C(=O)O)c1O`, the inhibition entry with Macrophage [1], with Macrophage [2] and in the series on Macrophage [3] was “inactive” throughout. Moreover, the Activity result in [4] was “Toxic”; in [5], “Toxic”; in series [6], “Non-toxic”.
`CCc1nccc(C(=O)O)c1O`: the inhibition result with Macrophage [1], with Macrophage [2] and in the series with Macrophage [3] was “inactive” each time.
`Nc1ccc(O)c(C(=O)O)c1`: the inhibition entry in the series on Mus musculus [21] is “inactive”. Further, the inhibition result in the series with Mus musculus [22] is “Active”. The outcome with Macrophage [23] was Active.
